Measurements published in ChEMBL document CHEMBL1132970, “Synthesis of N-substituted 4-(4-hydroxyphenyl)piperidines, 4-(4-hydroxybenzyl)piperidines, and (+/-)-3-(4-hydroxyphenyl)pyrrolidines: selective antagonists at the 1A/2B NMDA receptor subtype” (J Med Chem, 2000).

Legend:
[1] = biological target: Glutamate NMDA receptor; Grin1/Grin2b (Rattus norvegicus, UniProt P35439+Q00960); assay: Inhibitory activity against Xenopus oocytes expressing rat N-Methyl-D-aspartate (NR1A/2B) Receptor subtype.; assay type: cell-based, Oocyte
Method in brief: (§1)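 Electrophysiology on oocytes expressing each NMDA subunit combination. IC50 from curve fitting of concentration-inhibition data pooled from 1-7 separate experiments.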

[2] = biological target: Glutamate NMDA receptor; Grin1/Grin2a (Rattus norvegicus, UniProt P35439+Q00959); assay: Inhibitory activity against Xenopus oocytes expressing rat N-Methyl-D-aspartate (NR1A/2A) Receptor subtype.; assay type: cell-based, Oocyte; method in brief: as §1
[3] = biological target: Glutamate NMDA receptor; Grin1/Grin2c (Rattus norvegicus, UniProt P35439+Q00961); assay: Inhibitory activity against Xenopus oocytes expressing rat N-Methyl-D-aspartate (NR1A/2C) Receptor subtype.; assay type: cell-based, Oocyte; method in brief: as §1
Mus musculus = organism: Mus musculus; assay: Effective dose for protection against MES seizures in mice; assay type: functional
Method in brief: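 Male Swiss Webster mice (23-27 g, food and water ad libitum), compound given iv as 5 mg/mL solution in 0.2 M Tris. Seizure protection tested 2 min after dosing; corneal electroshock, rectangular pulses 50 mA, 60-75 Hz, 0.8 ms width, 0.2 s train. Seizure scored as tonic hind-limb extension. ED50 with 95% confidence limits; at least 24 animals per compound.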

D(2) dopamine receptor = D(2) dopamine receptor (Rattus norvegicus, UniProt P61169); assay: Inhibition of [3H]-raclopride binding at Dopamine receptor D2 in rat brain membranes.; assay type: cell membranes
Method in brief: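 Rat striatal membranes, washed in 50 mM Tris-HCl pH 7.4, assayed in 120 mM NaCl/5 mM KCl/50 mM Tris-HCl pH 7.4. 200 µg membrane protein with 3 nM [3H]raclopride; nonspecific binding with 300 µM sulpiride. Nine concentrations in duplicate; IC50 by sigmoidal curve fit.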

[4] = biological target: T1, Adrenergic receptor alpha-1 (Rattus norvegicus, UniProt P15823+P23944+P43140); assay: Inhibition of [3H]prazosin binding at alpha-1 adrenergic receptor in rat brain cortical membranes.; assay type: cell membranes, Membrane
T1 sequence (P15823 whole entry): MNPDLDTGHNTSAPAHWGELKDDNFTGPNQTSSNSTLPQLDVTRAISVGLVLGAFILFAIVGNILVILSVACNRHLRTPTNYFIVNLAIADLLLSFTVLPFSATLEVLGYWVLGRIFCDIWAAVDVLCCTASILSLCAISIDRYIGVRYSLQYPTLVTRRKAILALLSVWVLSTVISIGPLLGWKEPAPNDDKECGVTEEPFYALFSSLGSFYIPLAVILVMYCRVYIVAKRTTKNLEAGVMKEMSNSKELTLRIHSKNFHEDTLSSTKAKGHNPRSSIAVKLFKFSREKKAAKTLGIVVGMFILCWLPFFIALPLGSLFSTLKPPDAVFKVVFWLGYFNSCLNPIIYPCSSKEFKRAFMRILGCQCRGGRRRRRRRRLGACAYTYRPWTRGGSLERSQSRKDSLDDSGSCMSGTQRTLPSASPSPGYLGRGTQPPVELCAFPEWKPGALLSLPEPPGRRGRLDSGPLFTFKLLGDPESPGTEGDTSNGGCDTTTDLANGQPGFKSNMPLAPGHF
T1 sequence (P23944 whole entry): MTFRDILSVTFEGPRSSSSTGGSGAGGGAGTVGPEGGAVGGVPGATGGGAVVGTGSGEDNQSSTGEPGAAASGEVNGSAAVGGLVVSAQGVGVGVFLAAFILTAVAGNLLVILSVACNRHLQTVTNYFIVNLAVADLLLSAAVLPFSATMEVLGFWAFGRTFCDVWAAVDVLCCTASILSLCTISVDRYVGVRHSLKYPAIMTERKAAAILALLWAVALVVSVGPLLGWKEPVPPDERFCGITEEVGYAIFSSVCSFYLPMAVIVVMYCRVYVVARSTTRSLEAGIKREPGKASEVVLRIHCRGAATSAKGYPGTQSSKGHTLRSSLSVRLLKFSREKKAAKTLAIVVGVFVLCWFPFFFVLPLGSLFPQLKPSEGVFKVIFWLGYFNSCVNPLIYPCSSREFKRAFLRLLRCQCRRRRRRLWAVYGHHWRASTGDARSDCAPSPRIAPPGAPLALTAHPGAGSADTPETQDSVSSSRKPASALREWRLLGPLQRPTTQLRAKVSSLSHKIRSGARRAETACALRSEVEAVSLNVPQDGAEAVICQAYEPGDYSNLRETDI
T1 sequence (P43140 whole entry): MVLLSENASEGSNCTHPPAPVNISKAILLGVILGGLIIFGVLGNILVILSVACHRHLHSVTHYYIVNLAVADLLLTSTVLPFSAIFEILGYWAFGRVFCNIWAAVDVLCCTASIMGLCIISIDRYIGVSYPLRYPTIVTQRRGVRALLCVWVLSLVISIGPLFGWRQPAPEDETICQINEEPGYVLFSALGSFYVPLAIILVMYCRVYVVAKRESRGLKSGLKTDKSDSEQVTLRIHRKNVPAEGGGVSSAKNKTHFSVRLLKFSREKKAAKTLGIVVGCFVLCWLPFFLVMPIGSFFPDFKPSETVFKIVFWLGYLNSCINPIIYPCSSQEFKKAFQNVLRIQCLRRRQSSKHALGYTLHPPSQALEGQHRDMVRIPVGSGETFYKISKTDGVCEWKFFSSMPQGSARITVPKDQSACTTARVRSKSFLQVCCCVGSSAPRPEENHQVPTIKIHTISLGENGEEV
Method in brief: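 Membranes from Sprague-Dawley rat cortex, sucrose/Tris homogenate washed three times. Assayed in 140 mM NaCl/5 mM MgCl2/50 mM Tris-HCl pH 7.4. 200 µg protein incubated with 0.8 nM [3H]prazosin; 10 µM phentolamine defined nonspecific binding. Nine concentrations in duplicate; IC50 from sigmoidal fit.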

Chain of Glutamate NMDA receptor; Grin1/Grin2b (Q00960 whole entry, other chains not shown): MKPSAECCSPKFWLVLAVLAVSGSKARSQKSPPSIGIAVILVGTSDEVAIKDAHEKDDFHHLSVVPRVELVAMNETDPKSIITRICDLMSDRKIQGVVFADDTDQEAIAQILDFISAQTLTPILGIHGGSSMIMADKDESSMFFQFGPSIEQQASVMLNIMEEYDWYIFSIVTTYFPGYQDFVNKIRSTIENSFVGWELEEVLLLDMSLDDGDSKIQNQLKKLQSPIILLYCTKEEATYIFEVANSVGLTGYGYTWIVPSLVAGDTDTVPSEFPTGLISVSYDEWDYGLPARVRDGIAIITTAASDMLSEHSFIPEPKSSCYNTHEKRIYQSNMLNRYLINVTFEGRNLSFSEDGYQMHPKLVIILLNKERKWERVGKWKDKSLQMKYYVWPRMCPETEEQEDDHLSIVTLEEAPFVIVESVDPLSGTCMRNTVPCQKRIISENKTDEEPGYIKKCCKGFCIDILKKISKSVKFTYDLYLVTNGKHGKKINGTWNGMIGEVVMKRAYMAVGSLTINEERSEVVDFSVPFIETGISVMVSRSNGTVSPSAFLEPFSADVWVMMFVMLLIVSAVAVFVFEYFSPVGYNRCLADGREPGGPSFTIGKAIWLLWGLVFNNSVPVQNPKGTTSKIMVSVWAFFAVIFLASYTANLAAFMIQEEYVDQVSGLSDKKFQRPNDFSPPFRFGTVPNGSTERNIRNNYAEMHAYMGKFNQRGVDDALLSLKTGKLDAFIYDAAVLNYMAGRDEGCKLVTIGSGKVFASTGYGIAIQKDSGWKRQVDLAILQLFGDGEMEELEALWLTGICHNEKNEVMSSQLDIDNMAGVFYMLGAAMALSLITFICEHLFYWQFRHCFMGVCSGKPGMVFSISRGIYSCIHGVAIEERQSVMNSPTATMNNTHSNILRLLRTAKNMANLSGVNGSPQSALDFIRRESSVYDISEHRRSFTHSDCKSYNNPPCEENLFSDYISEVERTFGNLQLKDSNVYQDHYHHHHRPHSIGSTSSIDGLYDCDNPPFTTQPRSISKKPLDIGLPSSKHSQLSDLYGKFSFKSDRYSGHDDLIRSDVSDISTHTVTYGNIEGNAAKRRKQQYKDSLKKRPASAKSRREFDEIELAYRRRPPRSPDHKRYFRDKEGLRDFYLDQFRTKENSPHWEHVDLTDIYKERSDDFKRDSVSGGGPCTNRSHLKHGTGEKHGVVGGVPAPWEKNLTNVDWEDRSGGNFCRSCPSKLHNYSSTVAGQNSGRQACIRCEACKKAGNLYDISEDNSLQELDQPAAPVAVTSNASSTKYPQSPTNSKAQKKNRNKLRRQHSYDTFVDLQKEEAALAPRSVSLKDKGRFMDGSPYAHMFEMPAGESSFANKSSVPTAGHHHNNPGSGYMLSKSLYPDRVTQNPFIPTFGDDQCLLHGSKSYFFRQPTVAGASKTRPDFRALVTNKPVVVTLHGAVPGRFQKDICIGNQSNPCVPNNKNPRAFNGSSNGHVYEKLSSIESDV
Chain of D(2) dopamine receptor (P61169 whole entry): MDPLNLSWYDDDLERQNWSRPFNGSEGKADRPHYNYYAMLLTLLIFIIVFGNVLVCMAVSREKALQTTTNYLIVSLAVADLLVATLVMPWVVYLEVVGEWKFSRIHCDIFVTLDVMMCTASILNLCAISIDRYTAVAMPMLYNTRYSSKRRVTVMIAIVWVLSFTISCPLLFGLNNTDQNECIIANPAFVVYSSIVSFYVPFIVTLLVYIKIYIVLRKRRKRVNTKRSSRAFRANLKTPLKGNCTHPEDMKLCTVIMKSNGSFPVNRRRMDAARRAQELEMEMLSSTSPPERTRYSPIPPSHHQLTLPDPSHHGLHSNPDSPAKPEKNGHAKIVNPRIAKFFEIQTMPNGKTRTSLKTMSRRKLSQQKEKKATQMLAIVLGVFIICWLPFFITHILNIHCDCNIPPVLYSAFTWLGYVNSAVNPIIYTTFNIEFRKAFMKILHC
Chain of Glutamate NMDA receptor; Grin1/Grin2a (Q00959 whole entry, other chains not shown): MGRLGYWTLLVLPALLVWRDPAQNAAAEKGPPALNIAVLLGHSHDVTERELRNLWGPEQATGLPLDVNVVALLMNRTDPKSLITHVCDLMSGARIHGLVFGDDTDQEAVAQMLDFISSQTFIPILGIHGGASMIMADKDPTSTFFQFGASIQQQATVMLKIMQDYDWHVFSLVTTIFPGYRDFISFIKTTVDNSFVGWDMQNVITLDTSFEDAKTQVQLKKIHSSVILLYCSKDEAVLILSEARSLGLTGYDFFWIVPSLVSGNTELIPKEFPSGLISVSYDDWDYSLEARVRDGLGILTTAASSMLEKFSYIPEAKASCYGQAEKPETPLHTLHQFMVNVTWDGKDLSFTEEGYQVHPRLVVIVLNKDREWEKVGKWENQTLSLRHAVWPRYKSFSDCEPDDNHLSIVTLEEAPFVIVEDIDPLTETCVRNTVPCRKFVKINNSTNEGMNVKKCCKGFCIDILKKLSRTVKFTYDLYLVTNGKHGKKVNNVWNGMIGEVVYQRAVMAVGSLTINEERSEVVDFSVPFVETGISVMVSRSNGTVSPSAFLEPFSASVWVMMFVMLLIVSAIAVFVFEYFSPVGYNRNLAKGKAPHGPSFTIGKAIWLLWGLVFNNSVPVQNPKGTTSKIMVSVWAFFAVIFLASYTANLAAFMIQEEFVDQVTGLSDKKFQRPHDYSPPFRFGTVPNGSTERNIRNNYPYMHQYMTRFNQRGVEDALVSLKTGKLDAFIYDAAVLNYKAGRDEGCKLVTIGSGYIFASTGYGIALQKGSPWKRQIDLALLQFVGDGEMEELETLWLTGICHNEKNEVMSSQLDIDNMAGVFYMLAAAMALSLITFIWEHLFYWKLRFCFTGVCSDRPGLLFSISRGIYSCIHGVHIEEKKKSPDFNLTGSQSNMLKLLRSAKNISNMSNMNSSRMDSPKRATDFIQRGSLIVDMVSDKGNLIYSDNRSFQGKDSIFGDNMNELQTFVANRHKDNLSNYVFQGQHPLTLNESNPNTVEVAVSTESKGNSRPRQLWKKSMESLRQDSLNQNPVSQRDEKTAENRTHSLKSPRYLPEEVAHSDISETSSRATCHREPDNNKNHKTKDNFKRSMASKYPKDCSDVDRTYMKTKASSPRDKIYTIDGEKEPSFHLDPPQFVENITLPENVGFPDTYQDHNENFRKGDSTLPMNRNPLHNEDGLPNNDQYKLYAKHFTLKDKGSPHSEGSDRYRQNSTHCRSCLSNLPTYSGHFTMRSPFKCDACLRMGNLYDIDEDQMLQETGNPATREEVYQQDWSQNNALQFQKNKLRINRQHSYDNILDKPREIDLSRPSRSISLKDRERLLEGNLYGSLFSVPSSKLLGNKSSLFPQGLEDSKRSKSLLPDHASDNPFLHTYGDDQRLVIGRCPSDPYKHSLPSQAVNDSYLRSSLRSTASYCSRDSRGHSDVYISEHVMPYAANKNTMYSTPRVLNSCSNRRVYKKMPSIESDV
Chain of Glutamate NMDA receptor; Grin1/Grin2c (Q00961 whole entry, other chains not shown): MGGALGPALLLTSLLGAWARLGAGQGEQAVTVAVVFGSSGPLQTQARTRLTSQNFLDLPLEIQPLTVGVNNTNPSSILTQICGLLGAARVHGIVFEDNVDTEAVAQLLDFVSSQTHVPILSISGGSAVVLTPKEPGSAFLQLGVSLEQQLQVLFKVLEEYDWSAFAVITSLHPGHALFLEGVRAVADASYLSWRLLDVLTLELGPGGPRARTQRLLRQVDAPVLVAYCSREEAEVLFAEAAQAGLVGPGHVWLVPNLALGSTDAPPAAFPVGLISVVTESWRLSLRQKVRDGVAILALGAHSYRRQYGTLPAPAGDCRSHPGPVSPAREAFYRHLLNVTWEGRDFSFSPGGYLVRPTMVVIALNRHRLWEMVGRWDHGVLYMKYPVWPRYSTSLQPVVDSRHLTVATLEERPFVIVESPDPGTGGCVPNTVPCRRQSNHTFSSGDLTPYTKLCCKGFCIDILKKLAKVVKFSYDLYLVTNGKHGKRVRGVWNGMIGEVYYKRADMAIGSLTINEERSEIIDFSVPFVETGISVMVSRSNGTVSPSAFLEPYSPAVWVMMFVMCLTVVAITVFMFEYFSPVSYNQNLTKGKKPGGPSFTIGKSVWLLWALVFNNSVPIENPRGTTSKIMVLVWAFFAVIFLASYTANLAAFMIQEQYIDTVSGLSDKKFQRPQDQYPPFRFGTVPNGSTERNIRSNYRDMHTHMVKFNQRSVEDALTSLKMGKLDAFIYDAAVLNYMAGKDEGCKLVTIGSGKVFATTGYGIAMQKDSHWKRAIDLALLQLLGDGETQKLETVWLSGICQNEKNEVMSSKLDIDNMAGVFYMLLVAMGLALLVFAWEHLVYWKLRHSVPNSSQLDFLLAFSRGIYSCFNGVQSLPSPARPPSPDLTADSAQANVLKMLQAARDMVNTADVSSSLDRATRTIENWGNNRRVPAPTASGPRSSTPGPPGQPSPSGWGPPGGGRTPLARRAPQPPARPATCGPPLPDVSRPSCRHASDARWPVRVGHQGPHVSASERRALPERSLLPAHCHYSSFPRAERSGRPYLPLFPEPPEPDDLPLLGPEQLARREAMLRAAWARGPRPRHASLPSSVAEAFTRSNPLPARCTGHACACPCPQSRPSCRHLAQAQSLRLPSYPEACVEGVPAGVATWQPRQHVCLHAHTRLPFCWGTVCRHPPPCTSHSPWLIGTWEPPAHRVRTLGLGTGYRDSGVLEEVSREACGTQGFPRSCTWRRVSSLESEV

Compound | IC50 [1] [µM] | IC50 [2] [µM] | IC50 [3] [µM] | ED50 (Mus musculus) [mg/kg] | IC50 (D(2) dopamine receptor) [µM] | IC50 [4] [µM]
Oc1ccc(C2CCN(CCOCc3ccccc3)CC2)cc1 | 0.019 | 59 | > 100 | – | – | –
CCCCN1CCC(c2ccc(O)cc2)CC1 | 61 | > 100 | > 100 | – | – | –
Oc1ccc(CC2CCN(CCCCc3ccccc3)CC2)cc1 | 0.071 | > 100 | > 100 | – | – | –
Br.Oc1ccc(C2CCN(CCCCc3ccccc3)CC2)cc1 | 0.022 | > 100 | > 100 | 0.23 | 1.2 | 0.54
COc1ccc(C2CCN(CCCCc3ccccc3)CC2)cc1.Cl | > 100 | > 100 | > 100 | 0.56 | 0.41 | 1.7
Oc1ccc(C2CCN(CCCCCc3ccccc3)CC2)cc1 | 0.075 | > 100 | > 100 | – | – | –
Oc1ccc(C2=CCN(CCCCc3ccccc3)CC2)cc1 | 0.011 | > 100 | > 100 | – | – | –
Oc1ccc(C2CCN(CCCc3ccccc3)CC2)cc1 | 0.074 | 51 | > 100 | – | – | –
Oc1ccc(CCCCN2CCC(c3ccccc3)CC2)cc1 | 0.23 | 43 | > 100 | – | – | –
Oc1ccc(C2(O)CCN(CCCCc3ccccc3)CC2)cc1 | 0.012 | 62 | > 100 | 2.3 | 22 | 2.2
Oc1ccc(CC2CCN(CCCc3ccccc3)CC2)cc1 | 0.059 | > 100 | > 100 | – | – | –
Oc1ccc(C2CCN(CCCCCc3ccccc3)C2)cc1 (stereo not drawn) | 0.017 | 41 | > 100 | – | – | –
Oc1ccc(C2CCN(CCCCc3ccccc3)C2)cc1 (stereo not drawn) | 0.13 | 52 | > 100 | – | – | –
Oc1ccc(C2CCN(CC(O)CCc3ccccc3)CC2)cc1 (stereo not drawn) | 0.019 | > 100 | > 100 | 0.46 | 5.9 | 1.4
Oc1ccc(C2(O)CCN(CC(O)CCc3ccccc3)CC2)cc1 (stereo not drawn) | 0.026 | – | > 100 | 5.7 | 105 | 14
c1ccc(CCCCN2CCC(c3ccccc3)CC2)cc1 | 2.2 | > 100 | > 100 | – | – | –
Oc1ccc(CC2CCN(CCC#Cc3ccccc3)CC2)cc1 | 0.8 | > 100 | > 100 | – | – | –
Oc1ccc(CC2CCN(CC#Cc3ccccc3)CC2)cc1 | 0.18 | > 100 | > 100 | – | – | –
